In ChEMBL document CHEMBL3616464, “One-pot synthesis of podophyllotoxin-thiourea congeners by employing NH₂SO₃H/NaI: Anticancer activity, DNA topoisomerase-II inhibition, and apoptosis inducing agents” (Bioorg Med Chem Lett, 2015) one finds IC50, selectivity ratio and inhibition data, which are given here for 4 compounds.

The source made the active and inactive calls. The rule behind the calls is not given here.

The test system of data set [1] is A549. Description: Cytotoxicity against human A549 cells after 48 hrs by MTT assay. Format: functional, cell-based. Conditions: A549, 48 h. On the technique in general: Tetrazolium assays rely on reduction of a dye to a coloured formazan, in cell work by metabolically active cells.
A short description of data set [2]: Cytotoxicity against human HGC cells after 48 hrs by MTT assay. Format: functional, cell-based.
The test system of data set [3] is LNCaP. Description: Cytotoxicity against human LNCAP cells after 48 hrs by MTT assay. The data set is classed as functional, cell-based.
Data set [4] can be described thus: Therapeutic index, ratio of IC50 for human RWPE1 cells to IC50 for human DU145 cells. The data set is classed as cell-based. The settings on record: RWPE1 cells versus DU145 cells, read-out: Ratio IC50. A digest of the protocol:
(§1)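 Selectivity expressed as the fold by which the IC50 in normal prostate epithelial RWPE-1 cells exceeds the IC50 in the prostate cancer line (DU-145 or LNCaP).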

Data set [5] in a line: Therapeutic index, ratio of IC50 for human RWPE1 cells to IC50 for human LNCAP cells. The data set is classed as cell-based. Conditions: RWPE1 cells versus LNCAP cells, read-out: Ratio IC50. A digest of the protocol:
as §1

Data set [6] can be described thus: Cytotoxicity against human RWPE1 cells after 48 hrs by MTT assay. The data set is classed as cell-based. The settings on record: RWPE-1, 48 h.
Data set [7] has as its system DU-145. Description: Cytotoxicity against human DU145 cells after 48 hrs by MTT assay. The data set is classed as functional, cell-based. Conditions: DU-145, 48 h.
The test system of data set [8] is MDA-MB-231. Briefly: Cytotoxicity against human MDA-MB-231 cells after 48 hrs by MTT assay. The data set is classed as functional, cell-based. The settings on record: MDA-MB-231, 48 h.
Data set [9] concerns the target DNA topoisomerase 2-alpha (Homo sapiens) (UniProt P11388). Briefly: Inhibition of topoisomerase-2 (unknown origin) using kDNA assessed as increase of catenated kDNA level at 100 uM after 10 mins using ethidium bromide staining by agarose gel electrophoresis. A digest of the protocol:
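Drug-screening kit decatenation assay: catenated DNA incubated with topoisomerase II (5 units) and test agent, with etoposide as reference. Products were resolved by gel and visualised. Inhibition was judged by catenated DNA remaining in the wells, compared with nicked circular, relaxed circular or linear DNA forms.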

Chain of DNA topoisomerase 2-alpha (Homo sapiens) (P11388 whole entry): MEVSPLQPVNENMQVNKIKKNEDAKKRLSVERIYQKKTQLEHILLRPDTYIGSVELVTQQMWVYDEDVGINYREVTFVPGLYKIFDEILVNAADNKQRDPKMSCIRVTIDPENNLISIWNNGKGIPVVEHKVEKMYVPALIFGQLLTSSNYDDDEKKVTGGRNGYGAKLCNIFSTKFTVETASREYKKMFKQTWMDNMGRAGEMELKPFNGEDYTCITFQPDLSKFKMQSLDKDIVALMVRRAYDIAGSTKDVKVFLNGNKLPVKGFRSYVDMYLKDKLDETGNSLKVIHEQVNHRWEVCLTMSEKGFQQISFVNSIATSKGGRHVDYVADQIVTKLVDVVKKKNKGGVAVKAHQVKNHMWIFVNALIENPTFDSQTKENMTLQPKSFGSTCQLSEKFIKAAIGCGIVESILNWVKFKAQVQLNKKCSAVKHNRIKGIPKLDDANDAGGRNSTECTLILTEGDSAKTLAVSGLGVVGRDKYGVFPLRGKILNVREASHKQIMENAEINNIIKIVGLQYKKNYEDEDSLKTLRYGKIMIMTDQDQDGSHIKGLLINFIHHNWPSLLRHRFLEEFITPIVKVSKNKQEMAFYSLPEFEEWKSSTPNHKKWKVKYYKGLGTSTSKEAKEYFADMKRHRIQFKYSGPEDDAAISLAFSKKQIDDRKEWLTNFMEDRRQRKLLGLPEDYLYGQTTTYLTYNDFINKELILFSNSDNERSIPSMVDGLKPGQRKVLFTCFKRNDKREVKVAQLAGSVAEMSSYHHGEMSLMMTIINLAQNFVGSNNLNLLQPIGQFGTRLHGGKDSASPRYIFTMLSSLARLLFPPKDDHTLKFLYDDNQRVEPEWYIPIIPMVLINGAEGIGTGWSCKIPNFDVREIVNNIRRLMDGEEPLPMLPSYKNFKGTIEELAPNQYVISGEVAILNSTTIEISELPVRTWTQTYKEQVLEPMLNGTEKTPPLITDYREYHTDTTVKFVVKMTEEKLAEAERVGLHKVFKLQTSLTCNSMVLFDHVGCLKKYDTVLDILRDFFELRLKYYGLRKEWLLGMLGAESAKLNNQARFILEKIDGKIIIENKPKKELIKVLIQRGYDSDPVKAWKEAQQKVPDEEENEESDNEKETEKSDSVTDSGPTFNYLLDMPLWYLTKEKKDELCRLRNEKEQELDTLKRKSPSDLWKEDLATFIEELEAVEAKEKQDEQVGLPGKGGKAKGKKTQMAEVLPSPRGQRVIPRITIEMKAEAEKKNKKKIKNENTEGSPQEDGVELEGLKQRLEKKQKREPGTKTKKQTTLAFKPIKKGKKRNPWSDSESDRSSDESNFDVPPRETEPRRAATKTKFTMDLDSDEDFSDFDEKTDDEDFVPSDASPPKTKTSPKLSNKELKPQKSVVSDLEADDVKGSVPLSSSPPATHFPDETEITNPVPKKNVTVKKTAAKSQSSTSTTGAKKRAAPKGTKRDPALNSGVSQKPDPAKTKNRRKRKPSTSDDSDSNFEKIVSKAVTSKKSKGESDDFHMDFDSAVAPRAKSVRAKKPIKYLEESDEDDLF

As to `CCOC(=O)c1ccc(NC(=S)N[C@@H]2c3cc4c(cc3[C@@H](c3cc(OC)c(OC)c(OC)c3)[C@H]3C(=O)OC[C@@H]32)OCO4)cc1`, the IC50 – broadly, the concentration that inhibits the measured activity by half – in data set [1] is > 100 µM; in [2], 45.4 µM; in data set [3], 5.49 µM; in [6], 64 µM; in [7], 2.37 µM; in data set [8] it was > 100 µM. For the same compound, the values for the selectivity ratio in data set [4] and in [5] were 27 and 11.6, respectively.
Regarding `COc1ccc(NC(=S)N[C@@H]2c3cc4c(cc3[C@@H](c3cc(OC)c(OC)c(OC)c3)[C@H]3C(=O)OC[C@@H]32)OCO4)c([N+](=O)[O-])c1`, the IC50 in data set [1] stood at 35.1 µM; in data set [2] it was 33.4 µM; in data set [3], 25.6 µM; in data set [6], 78.4 µM; in data set [7] it was 12.2 µM; in [8] it was 39.8 µM. The results for the selectivity ratio in data set [4] and in data set [5] were 6.4 and 3.1, respectively.
As to `COc1cc([C@@H]2c3cc4c(cc3[C@@H](O[C@@H]3O[C@@H]5CO[C@@H](C)O[C@H]5[C@H](O)[C@H]3O)[C@H]3COC(=O)[C@H]23)OCO4)cc(OC)c1O` [ETOPOSIDE], the IC50 in data set [1] amounted to 38.5 µM; in [2], 10.9 µM; in data set [3], 50.3 µM; in data set [6], 27.6 µM; in data set [7], 5.21 µM; in data set [8], 49.4 µM. Further, the selectivity ratio in data set [4] came out at 5.3. Also, in [9], the inhibition entry is “Active”.
Turning to `COc1cc([C@@H]2c3cc4c(cc3[C@@H](NC(=S)Nc3ccc(C(F)(F)F)cc3)[C@H]3COC(=O)[C@H]23)OCO4)cc(OC)c1OC`, the IC50 was 14.8 µM in data set [1]; 56.8 µM in data set [2]; 3.56 µM in data set [3]; 16.9 µM in data set [6]; 1.96 µM in data set [7]; 7.58 µM in data set [8]. The selectivity ratio in [4] is 8.6; in [5], 4.7. Moreover, the inhibition result in data set [9] was “Active”.
